An excerpt weighted towards active compounds, which were near 6.5% of everything screened.
tolC growth inh – growth inhibitors of E. coli BW25113 tolC mutant | OD615 | growth inhibition, % at 10 µM (by protocol) | 65,000 tested, 2.2% active;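 active means growth inhibition at or above a cutoff equal to the mean over every tested compound plus 3 SD, cut at about 60% in these data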;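 further: growth measured after 20 h incubation at 37 °C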
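Test system – E. coli BW25113 ΔtolC::kan, tolC deletion mutant strain · Detection – OD at 615 nm · Buffer or medium – LB with kanamycin 50 µg/mL · Times – 20 h compound exposure of bacteria at 37 °C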
PostGolgi ctrl – growth of the yeast control strain, post-Golgi counter-screen | efflux-deficient yeast background strain, growth absorbance A615, 16 h | inhibition, % at 10 µM | 98,000 tested, 5% active
Pyk2 oligo antag – blocks oligomerization of human Pyk2 in cells; Q14289; 99,000 tested, 0.83% active; z-score (the deposit names both 25 µM and 10 µM); Q293 cells, Pyk2 FERM NanoBiT luminescence; hits give low values;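 active means Z-score of -3 or lower, scaled per plate to the spread of control and sample wells; inactive means z-score above -3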;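 further: negative z-score means lost luminescence so less FERM oligomerization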
Target sequence (Q14289 whole entry, looked up): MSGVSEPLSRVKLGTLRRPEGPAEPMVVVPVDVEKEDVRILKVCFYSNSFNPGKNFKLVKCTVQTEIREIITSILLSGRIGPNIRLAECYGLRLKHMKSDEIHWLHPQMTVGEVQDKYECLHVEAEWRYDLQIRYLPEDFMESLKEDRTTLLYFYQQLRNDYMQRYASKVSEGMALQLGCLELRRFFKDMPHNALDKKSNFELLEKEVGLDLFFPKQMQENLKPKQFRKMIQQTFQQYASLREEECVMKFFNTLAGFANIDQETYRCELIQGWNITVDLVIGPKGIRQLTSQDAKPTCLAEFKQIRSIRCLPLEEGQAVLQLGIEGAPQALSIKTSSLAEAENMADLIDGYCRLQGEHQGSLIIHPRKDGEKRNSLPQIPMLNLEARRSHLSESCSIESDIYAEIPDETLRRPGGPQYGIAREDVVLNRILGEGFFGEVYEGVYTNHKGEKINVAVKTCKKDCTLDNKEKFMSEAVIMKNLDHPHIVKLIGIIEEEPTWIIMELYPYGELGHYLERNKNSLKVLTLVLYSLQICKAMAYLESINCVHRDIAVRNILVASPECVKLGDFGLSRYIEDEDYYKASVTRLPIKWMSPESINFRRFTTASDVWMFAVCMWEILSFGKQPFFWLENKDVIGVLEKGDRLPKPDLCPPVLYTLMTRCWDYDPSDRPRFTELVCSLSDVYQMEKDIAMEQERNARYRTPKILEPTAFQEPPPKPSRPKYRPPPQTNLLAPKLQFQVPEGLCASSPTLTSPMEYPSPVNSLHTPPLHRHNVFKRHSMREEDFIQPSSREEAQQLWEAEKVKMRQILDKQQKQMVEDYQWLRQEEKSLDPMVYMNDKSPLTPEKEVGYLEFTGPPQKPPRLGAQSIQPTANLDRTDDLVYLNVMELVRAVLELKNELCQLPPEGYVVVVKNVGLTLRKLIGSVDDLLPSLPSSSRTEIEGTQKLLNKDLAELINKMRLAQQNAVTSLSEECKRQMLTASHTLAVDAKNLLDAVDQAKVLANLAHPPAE
Candida biofilm – kills Candida albicans biofilms; C. albicans biofilm + clotrimazole, Alamar Blue; inhibition, % at 6 µM; 85,000 tested, 0.14% active;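 active means inhibition above 20%; inactive means inhibition below 20%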;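 further: preformed 24 hr biofilms exposed to compound for 48 hr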
PostGolgi yeast – growth inhibition of a yeast mutant, post-Golgi transport screen. post-Golgi transport phenotypic cell assay. inhibition, % at 10 µM. 98,000 tested, 0.9% active;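 further: yeast cells grown in 1536-well plates; yeast grown about 18 h at 30C before absorbance read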
E coli WT exp – blocks growth of wild type E. coli BW25113. OD600 absorbance. growth inhibition, % at 100 µM. 98,000 tested, 0.15% active;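 active means growth inhibition above about 50% at one test dose, limit read from the data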;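 further: growth measured after 20 h incubation at 37 °C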
Hits are given with their value; - = inactive; . = not tested or not shown. Unless noted, no stated cut-off is given here; in the data, active means inhibition above about 30%; inactive means the rest.

SMILES	tolC growth inh	PostGolgi ctrl	Pyk2 oligo antag	Candida biofilm	PostGolgi yeast	E coli WT exp
Fc1cccc(Oc2nc3ccccc3n3cccc23)c1	.	-	-	.	-	-
CCOC(=O)c1cn(CC)c2cc(N3CCSCC3)c(F)cc2c1=O	100.0	-	-	-	-	-
N#Cc1cc2sc3nnc(-c4ccncc4)n3c2cc1C#N	-	37	-	-	-	-
CC(C)CC(=O)N1CCN(S(=O)(=O)c2ccc(F)cc2)CC1	-	39	-	.	-	-
S=C(N/N=C/c1ccccc1Cl)Nc1ccccc1	.	-	-	.	-	-
CCCn1c(NC(=O)c2ccccc2)nc2ccccc21	-	39	-	-	-	-
O=C(C=C1SCCS1)/C=C/c1ccco1	.	32	-	.	-	-
CCOC(=O)C1=C(C)NC(=O)NC1c1cccc(O)c1 (stereo not drawn)	-	-	-	-	-	-
Cc1ccc2ccc(S(=O)(=O)n3nc(C)cc3C)cc2c1	77.9	-	-	-	-	-
CC(=O)c1nc2ccccc2n1S(=O)(=O)c1ccc(C)cc1	-	39.9	-	-	-	-
COc1cc(S(=O)(=O)N2CCC(c3nc4ccccc4s3)CC2)ccc1S(=O)(=O)NC1CCCC1	.	.	-	-	.	.
O=C(CCN1C(=O)c2ccccc2C1=O)N1CCCCCC1	-	-	-	-	-	-
Cn1c(=O)n(C/C=C/c2ccccc2)c(=O)c2c1nc1n2CCCN1c1ccc(F)cc1	-	31	-	-	-	-
c1ccc(CSc2nnc(-c3cccs3)n2Cc2ccco2)cc1	96	.	-	-	.	.
Cn1c2ccc(Cl)cc2c2nc3ccccc3nc21	-	-	.	-	38.1	-
COc1ccc(NS(=O)(=O)c2ccc3oc(Nc4ccc5c(c4)OCCO5)nc3c2)cc1	79	-	-	-	-	-
CCC(Sc1nnc2c3ccccc3n(CC)c2n1)C(=O)Nc1sc2c(c1C#N)CCCC2 (stereo not drawn)	.	-	-	.	-	-
Cc1cc(C)c2nc(N3CCC(C(=O)N4CCN(C(=O)c5ccco5)CC4)CC3)sc2c1	.	-	-	-	-	-
COc1ccc(-c2cn3cccnc3n2)cc1NC(=O)c1ccc(Br)o1	-	-	-3.2	.	-	-
COc1ccc(OC)c(C(=O)CSc2nnc(-c3cccnc3)n2C)c1	-	-	-	-	-	-
CC(=O)Nc1cccc(Oc2cc(C#N)c(C#N)cc2N2CCCCCC2)c1	-	-	-	-	-	-
CCOC(=O)c1sc(NC(=O)CSc2n[nH]c(-c3ccc(Cl)cc3Cl)n2)c(C#N)c1C	.	-	-	-	-	-
Cc1cccc(-n2ncc3c(N4CC(C)CC(C)C4)ncnc32)c1 (stereo not drawn)	63.5	33.0	.	-	-	-
Cc1ccc(CNS(=O)(=O)NCc2ccccc2)cc1	.	-	-	-	-	-
CCOC(=O)c1ccc(Oc2nc(NC(C)(C)C)nc(N(C)C)n2)cc1	66	-	-	-	-	-
SMILES	tolC growth inh	PostGolgi ctrl	Pyk2 oligo antag	Candida biofilm	PostGolgi yeast	E coli WT exp
CCOC(=O)N1CCC(NC(=O)c2cc(C)c3c(C)nn(-c4ccccc4)c3n2)CC1	-	-	-	-	-	-
CCCn1cc(SCC(=O)NCc2ccc3c(c2)OCO3)c2ccccc21	.	-	.	-	-	-
O=C(c1cc2n(n1)C(C(F)(F)F)CC(c1ccco1)N2)N1CCN(c2ccccn2)CC1 (stereo not drawn)	-	-	-	-	-	-
Cc1ccc(-n2ncc3c(NCc4ccc5c(c4)OCO5)ncnc32)c(C)c1	-	38	-	-	-	-
COc1ccc(-c2nnc(SCC(=O)c3ccc(C)o3)o2)cc1	-	.	-	-	.	.
COc1ccc(-n2c(=O)c3ccccc3n(CC(=O)NC3CCCC3)c2=O)cc1	-	37	-	-	-	-
COc1ccc(C(=O)Nc2ccc(Cl)cc2C(=O)NCCO)cc1	-	-	-	-	-	-
COC(=O)c1[nH]c2cc(OC)ccc2c1NC(=O)CCN1CCN(c2ccccc2)CC1	.	-	-	-	-	-
COc1ccccc1-c1cc(C(F)(F)F)nc(NCc2ccco2)n1	-	31	-	-	-	-
O=C1C2CC=CCC2C(=O)N1c1n[nH]c(CCc2ccccc2)n1 (stereo not drawn)	.	-	-	-	34	-
Cc1cc(C)cc(C(=O)O/N=C(\N)c2ccc(Br)cc2)c1	.	30.0	-	-	-	-
O=C(NCc1ccco1)C1(S(=O)(=O)c2ccc(Cl)cc2)CC1	-	-	-	-	-	-
Cc1nn(C)c(C)c1NC(=O)CSc1nc(C2CC2)nc2c1cnn2-c1ccccc1	.	-	-	-	-	-
Cc1ccsc1C(=O)Nc1nnc(-c2ccco2)o1	98	-	-	-	-	85
COc1ccc(-n2c3c(c(=O)[nH]c2=O)C(C(F)(F)F)(C(F)(F)F)N=C(CC(C)C)N3)cc1	.	-	-	.	-	-
CCn1c(-c2ccsc2)nc2c1c(=O)[nH]c(=O)n2Cc1ccccc1	-	-	-	-	-	-
O=C(CCC1N=C2c3ccccc3N=C(SCc3ccccc3Cl)N2C1=O)NCc1ccco1 (stereo not drawn)	-	37	-	-	-	-
CCC(=O)Nc1nnc(-c2ccco2)o1	-	-	.	-	-	-
N#CC1=C(N)Oc2cc(O)ccc2C1c1ccncc1 (stereo not drawn)	-	-	-	-	-	-
CN(Cc1ccccc1)Cc1nc2c(c(=O)n(C)c(=O)n2C)n1CCCc1ccccc1	100	52	-	-	-	-
COC(=O)CSc1snnc1-c1ccc(Cl)cc1Cl	.	-	-	-	-	-
Cc1ccc(OCC(=O)N2N=C(C(F)(F)F)CC2(O)C(C)(C)C)cc1C (stereo not drawn)	.	33	-	-	-	-
CN(C)c1ccnc(-n2cccc2/C=N/OCc2ccc(F)cc2Cl)c1C#N	.	34	-	-	-	-
Clc1ccc(OCCn2ccnc2)c2ccccc12	100	-	-	-	-	64
COc1cc(NC(=O)CSc2nnc(C)s2)cc(OC)c1	-	-	-	-	-	-
SMILES	tolC growth inh	PostGolgi ctrl	Pyk2 oligo antag	Candida biofilm	PostGolgi yeast	E coli WT exp
Cc1ccccc1OCC(=O)N1N=C(C(F)(F)F)CC1(O)C(C)(C)C (stereo not drawn)	.	.	-	-	.	.
CSc1nnc(-c2sc3cc(C(F)(F)F)cnc3c2-c2ccccc2)n1C	.	-	-3.1	-	-	-
O=C(NCC1CCCO1)C1c2ccccc2C(=O)N1C1CCCCCC1 (stereo not drawn)	-	-	-	-	-	-
CCOC(=O)c1cccc(Nc2nc(-c3cccnc3)nc3ccccc23)c1	.	67.9	-3.65	.	-	-
O=C(CSc1nncs1)NC(=O)NCc1ccccc1	-	-	-	-	-	-
Cc1cccc(NC(=O)C2=C(O)c3ccccc3N(C)S2(=O)=O)c1	.	-	-	.	-	-
Cn1c(CSc2nnc(SCc3ccccc3)s2)nc2ccccc21	84	-	-	.	-	-
O=[N+]([O-])c1ccc2n[nH]nc2c1	.	-	-	-	-	-
N=c1c2c(-c3ccccc3)c(-c3ccccc3)oc2ncn1CCCN1CCOCC1	-	-	-	-	-	-
COc1cccc(-c2cc(C(F)(F)F)nc(N3CCOCC3)n2)c1	68	-	-	-	-	-
FC(F)(F)c1cccc(-c2nnc(-c3ccccc3)c(N3CCOCC3)n2)c1	.	35	-3.9	.	-	-

Source: PubChem
